Drawing on ChEMBL document CHEMBL2406946 (Bioorg Med Chem, 2013), this text covers IC50, Activity and Ratio IC50 for 19 compounds.

The target of data set [1] is Aldo-keto reductase family 1 member B1 (Bos taurus, UniProt P16116). Nature of the data set: Inhibition of bovine lens aldose reductase using DL-glyceraldehyde as substrate assessed as NADPH oxidation measured for 10 mins by spectrophotometric analysis. An outline of the steps:
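Aldose reductase isolated from bovine lens (enzyme at 750 µg/mL protein) in 50 mM PBS pH 6.2 with β-mercaptoethanol, Li2SO4 and NADPH, compounds across a 0.1–10 range. Reaction started with DL-glyceraldehyde. Fall in NADPH absorbance at 340 nm followed for 10 min.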

Data set [2] can be described thus: Induction of nitric oxide release at 10^-4 M after 1 hr by Griess assay in presence of L-cysteine relative to control. The class given is physicochemical. Particulars: 100 µM. An outline of the steps: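 Thiol-triggered NO release: compounds at final 10^-4 M incubated 1 h at 37 °C with L-cysteine. 1 mL of mixture treated with Griess reagent (sulfanilamide, N-naphthylethylenediamine dihydrochloride, phosphoric acid), held 10 min at room temperature, absorbance read at 540 nm. Percent NO released relative to a theoretical maximum of 1 mol NO/mol compound. Sodium nitroprusside served as positive control.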
In general terms: Griess reagent forms a coloured azo dye with nitrite.

Data set [3] deals with Aldo-keto reductase family 1 member B1 (Bos taurus) (UniProt P16116). Description: Ratio of quercetin IC50 to compound iC50 for bovine lens aldose reductase.
For data set [4] the target is unchanged. Nature of the data set: Ratio of 4-(5-hydroxy-4-oxo-2-phenyl-4H-chromen-7-yloxy)butyl nitrate IC50 to compound IC50 for bovine lens aldose reductase.

For the compound `O=c1cc(-c2ccc(O)c(O)c2)oc2cc(OCCCCO[N+](=O)[O-])cc(O)c12`, the IC50 (commonly the concentration needed to halve the response being measured) in data set [1] is 472 nM. Moreover, in data set [2], the Activity was 2.345%.

As to `CCOc1cc(O)c2c(=O)cc(-c3ccc4c(c3)OCCO4)oc2c1`, in data set [1], the IC50 worked out at 1190 nM.

For the compound `O=C(COc1cc(O)c2c(=O)cc(-c3ccc4c(c3)OCCO4)oc2c1)OCCCCCCO[N+](=O)[O-]`, the IC50 in data set [1] was 1300 nM. Further, the Activity in data set [2] is recorded as 1.14%.

As to `CCCCCCOC(=O)COc1cc(O)c2c(=O)cc(-c3ccc4c(c3)OCCO4)oc2c1`, the 50% inhibitory concentration (IC50) in data set [1] came out at 2830 nM.

As for `CCOC(=O)COc1cc(O)c2c(=O)cc(-c3ccc4c(c3)OCCO4)oc2c1`, the half-inhibitory concentration (IC50) in data set [1] is 506 nM.

`CCCCOC(=O)COc1cc(O)c2c(=O)cc(-c3ccc4c(c3)OCCO4)oc2c1`: the IC50 in data set [1] is 523 nM.

Take `CCOc1cc(O)c2c(=O)cc(-c3ccc(O)c(O)c3)oc2c1`: the half-maximal inhibitory concentration (IC50) in data set [1] came to 604 nM.

Consider `O=c1cc(-c2ccc(O)c(O)c2)oc2cc(O)cc(O)c12` [LUTEOLIN], for which the half-inhibitory concentration (IC50) in data set [1] was 754 nM.

Regarding `O=c1cc(-c2ccc3c(c2)OCCO3)oc2cc(OCCCCCCO[N+](=O)[O-])cc(O)c12`, in data set [1], the IC50 was determined as 445 nM. In addition, the Activity in data set [2] was 1.328%.

Turning to `CCCCCCOc1cc(O)c2c(=O)cc(-c3ccc(O)c(O)c3)oc2c1`, the IC50 in data set [1] is 1810 nM.

For the compound `O=c1cc(-c2ccc(O)c(O)c2)oc2cc(OCCCCCCO[N+](=O)[O-])cc(O)c12`, in data set [1], the IC50 came out at 491 nM. Moreover, the Activity in data set [2] worked out at 4.637%.

As for `CCCCOc1cc(O)c2c(=O)cc(-c3ccc(O)c(O)c3)oc2c1`, the IC50 in data set [1] is 769 nM.

Turning to `O=C(COc1cc(O)c2c(=O)cc(-c3ccc4c(c3)OCCO4)oc2c1)OCCO[N+](=O)[O-]`, the IC50 in data set [1] turned out to be 445 nM. Moreover, in data set [2], the Activity amounted to 1.018%.

For the compound `CCCCOc1cc(O)c2c(=O)cc(-c3ccc4c(c3)OCCO4)oc2c1`, the IC50 in data set [1] came out at 1250 nM.

Regarding `O=C(COc1cc(O)c2c(=O)cc(-c3ccc4c(c3)OCCO4)oc2c1)OCCCCO[N+](=O)[O-]`, in data set [1], the 50% inhibitory concentration (IC50) was determined as 491 nM. Further, in data set [2], the Activity amounted to 1.351%.

As for `O=c1cc(-c2ccc3c(c2)OCCO3)oc2cc(OCCO[N+](=O)[O-])cc(O)c12`, in data set [3], the Ratio IC50 was determined as 28.5. Moreover, the IC50 in data set [1] turned out to be 99 nM. The Activity in data set [2] stood at 2.111%.

For the compound `CCCCCCOc1cc(O)c2c(=O)cc(-c3ccc4c(c3)OCCO4)oc2c1`, in data set [1], the IC50 was 1710 nM.

Regarding `O=c1cc(-c2ccc(O)c(O)c2)oc2cc(OCCO[N+](=O)[O-])cc(O)c12`, the concentration for half-maximal inhibition (IC50) in data set [1] came to 168 nM. Moreover, the Activity in data set [2] was determined as 1.07%.

With `O=c1cc(-c2ccc3c(c2)OCCO3)oc2cc(OCCCCO[N+](=O)[O-])cc(O)c12`, in data set [4], the Ratio IC50 was found to be 2.3. In addition, the IC50 in data set [1] came out at 127 nM. Further, the Activity in data set [2] is reported as 2.813%.
